# Experiments:
# MDA-MB-231 = assay: Antiproliferative activity against human MDA-MB-231 cells after 48 hrs by MTS assay; type: functional; conditions: MDA-MB-231, 48 h
# Procedure, shortened: (§1)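 Cells were grown in DMEM with 1% penicillin/streptomycin and FBS (10% for MDA-MB-231, 15% for TCC-SUP). At 1×10^4 cells/mL, cells were exposed for 48 h to five compound concentrations freshly diluted from DMSO stocks (final DMSO <1%). MTS reagent was then added for 2 h at 37 °C, 5% CO2, and absorbance read at 490 nm. Viability was taken as % of control and GI50 read from dose-response curves; 3 independent cultures, 4 wells per concentration.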
# [1] = Antiproliferative activity against human TCCSUP cells after 48 hrs by MTS assay; type: functional; conditions: TCC-SUP; procedure, shortened: as §1
Structure (SMILES),GI50 (MDA-MB-231) [nM],GI50 [1] [nM]
Cc1cc(=O)oc2c1ccc1c3ccccc3sc12,49,253
Cc1c(Cl)c(=O)oc2c1ccc1c3ccccc3sc12,460,311
Cc1c(Cl)c(=O)oc2cc3c(cc12)oc1ccccc13,82,243
Cc1c(Cl)c(=O)oc2cc3[nH]c4ccccc4c3cc12,421,149
CCOC(=O)/C=C/n1c2ccccc2c2cc(O)ccc21,198,25
